Experimental data reported in ChEMBL document CHEMBL1649165, “Activity profile in vitro of micafungin against Spanish clinical isolates of common and emerging species of yeasts and molds” (2009).

Legend:
Assay type in all cases: functional
Fennellia nivea = test: Antimicrobial activity against Aspergillus niveus by broth microdilution method
How it was run: (§1)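 Clinical mould isolates, tested by broth microdilution using the AFST-EUCAST reference method for filamentous fungi. For echinocandins, the endpoint was the minimum effective concentration: the lowest drug concentration giving aberrant hyphal growth, read with an inverted microscope.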

Aspergillus ustus = test: Antimicrobial activity against Aspergillus ustus by broth microdilution method; how it was run: as §1
Aspergillus fumigatus = test: Antimicrobial activity against Aspergillus fumigatus by broth microdilution method; how it was run: as §1
Trichosporon asahii = test: Antimicrobial activity against Trichosporon asahii by broth microdilution method
How it was run: (§2)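 Nonfermentative yeast clinical isolates (Rhodotorula, Trichosporon) tested by broth microdilution. The EUCAST yeast recommendations were followed strictly, with one minor modification to improve growth. MIC was read as the endpoint.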

Exophiala dermatitidis = test: Antimicrobial activity against Exophiala dermatitidis by broth microdilution method
Kluyveromyces marxianus = test: Antimicrobial activity against Candida kefyr by broth microdilution method
How it was run: (§3)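 Clinical isolates from human patients, tested by broth microdilution using the AFST-EUCAST reference procedure for fermentative yeasts. The MIC was read per that reference method.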

Lewia infectoria = test: Antimicrobial activity against Alternaria infectoria by broth microdilution method; how it was run: as §1
Cladosporium = test: Antimicrobial activity against Cladosporium spp. by broth microdilution method; how it was run: as §1
Fusarium oxysporum = test: Antimicrobial activity against Fusarium oxysporum by broth microdilution method; how it was run: as §1
Scytalidium hyalinum = test: Antimicrobial activity against Scytalidium hyalinum by broth microdilution method; settings: Neoscytalidium hyalinum
How it was run: (§4)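 Filamentous fungus clinical isolates tested by the AFST-EUCAST reference broth microdilution method for moulds. For echinocandins, the endpoint was the minimum effective concentration: the lowest drug concentration giving aberrant hyphal growth, read with an inverted microscope.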

Alternaria alternata = test: Antimicrobial activity against Alternaria alternata by broth microdilution method; how it was run: as §1
Lecythophora hoffmannii = test: Antimicrobial activity against Lecythophora hoffmannii by broth microdilution method; settings: Coniochaeta hoffmannii; how it was run: as §4
[1] = tested on: Cladophialophora bantiana; test: Antimicrobial activity against Cladophialophora bantiana by broth microdilution method; how it was run: as §1
Candida parapsilosis = test: Antimicrobial activity against Candida parapsilosis by broth microdilution method; settings: Lodderomyces parapsilosis; how it was run: as §3
Aspergillus sclerotiorum = test: Antimicrobial activity against Aspergillus sclerotiorum by broth microdilution method; how it was run: as §1
Candida metapsilosis = test: Antimicrobial activity against Candida metapsilosis by broth microdilution method; settings: Lodderomyces metapsilosis; how it was run: as §3
Beauveria bassiana = test: Antimicrobial activity against Beauveria bassiana by broth microdilution method; how it was run: as §1
Candida albicans = test: Antimicrobial activity against Candida albicans by broth microdilution method; how it was run: as §3
Pichia norvegensis = test: Antimicrobial activity against Candida norvegensis by broth microdilution method; how it was run: as §3
Trichosporon jirovecii = test: Antimicrobial activity against Trichosporon jirovecii by broth microdilution method; settings: Cutaneotrichosporon jirovecii; how it was run: as §2
Rhizomucor = test: Antimicrobial activity against Rhizomucor spp.by broth microdilution method; how it was run: as §4
[2] = tested on: Meyerozyma guilliermondii; test: Antimicrobial activity against Candida guilliermondii by broth microdilution method; how it was run: as §3
Rhodotorula mucilaginosa = test: Antimicrobial activity against Rhodotorula mucilaginosa by broth microdilution method; how it was run: as §2
Trichosporon dermatis = test: Antimicrobial activity against Trichosporon dermatis by broth microdilution method; settings: Cutaneotrichosporon dermatis; how it was run: as §2
Wickerhamomyces anomalus = test: Antimicrobial activity against Candida pelliculosa by broth microdilution method; settings: Hansenula anomala; how it was run: as §3
Paecilomyces lilacinus = test: Antimicrobial activity against Paecilomyces lilacinus by broth microdilution method; settings: Purpureocillium lilacinum; how it was run: as §4
Neurospora sitophila = test: Antimicrobial activity against Chrysonilia sitophila by broth microdilution method; how it was run: as §1
[Candida] intermedia = Antimicrobial activity against Candida intermedia by broth microdilution method; settings: Sungouiella intermedia; how it was run: as §3
[3] = tested on: Cunninghamella bertholletiae; test: Antimicrobial activity against Cunninghamella bertholletiae by broth microdilution method; how it was run: as §1
[4] = tested on: Kazachstania pintolopesii; test: Antimicrobial activity against Candida pintolopesii by broth microdilution method; settings: Arxiozyma pintolopesii; how it was run: as §3
Paecilomyces variotii = test: Antimicrobial activity against Paecilomyces variotii by broth microdilution method; how it was run: as §4
Rhodotorula glutinis = test: Antimicrobial activity against Rhodotorula glutinis by broth microdilution method; how it was run: as §2
[5] = Antimicrobial activity against Hormographiella aspergillata by broth microdilution method; settings: Coprinopsis cinerea; how it was run: as §4
Fusarium proliferatum = test: Antimicrobial activity against Fusarium proliferatum by broth microdilution method; how it was run: as §1
Scedosporium apiospermum = test: Antimicrobial activity against Scedosporium apiospermum by broth microdilution method; how it was run: as §4
Candida orthopsilosis = test: Antimicrobial activity against Candida orthopsilosis by broth microdilution method; settings: Lodderomyces orthopsilosis; how it was run: as §3
Trichosporon domesticum = test: Antimicrobial activity against Trichosporon mycotoxinivorans by broth microdilution method; settings: Apiotrichum domesticum
How it was run: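 Spanish human clinical isolates were tested as nonfermentative yeasts by broth microdilution. The method strictly followed the EUCAST recommendations, with a minor modification to improve growth, and the read-out was the MIC.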

[6] = tested on: Scopulariopsis brevicaulis; test: Antimicrobial activity against Scopulariopsis brevicaulis by broth microdilution method; how it was run: as §4
Torulaspora delbrueckii = test: Antimicrobial activity against Candida coliculosa by broth microdilution method; how it was run: as §3
Fusarium reticulatum = test: Antimicrobial activity against Fusarium reticulatum by broth microdilution method; how it was run: as §4
Lomentospora prolificans = test: Antimicrobial activity against Scedosporium prolificans by broth microdilution method; how it was run: as §4
Fusarium verticillioides = test: Antimicrobial activity against Fusarium verticillioides by broth microdilution method; how it was run: as §4
Aspergillus terreus = test: Antimicrobial activity against Aspergillus terreus by broth microdilution method; how it was run: as §1
Saccharomyces cerevisiae = test: Antimicrobial activity against Saccharomyces cerevisiae by broth microdilution method
[7] = Antimicrobial activity against Rhizopus microsporus by broth microdilution method; how it was run: as §4

CC[C@@H]([C@H](C)O)n1ncn(-c2ccc(N3CCN(c4ccc(OC[C@@H]5CO[C@@](Cn6cncn6)(c6ccc(F)cc6F)C5)cc4)CC3)cc2)c1=O [POSACONAZOLE]
0.06 µg/mL: MIC50 (Aspergillus fumigatus) | MIC50 (Exophiala dermatitidis) | MIC90 (Kluyveromyces marxianus) | MIC50 (Cladosporium) | MIC50 (Scytalidium hyalinum) | MIC50 (Lecythophora hoffmannii) | MIC50 [1] | MIC50 (Aspergillus terreus)
2 µg/mL: MIC50 (Rhodotorula mucilaginosa) | MIC50 (Fusarium verticillioides)
4 µg/mL: MIC50 (Fusarium oxysporum) | MIC50 (Beauveria bassiana) | MIC50 (Rhizomucor) | MIC50 (Neurospora sitophila) | MIC50 [3] | MIC50 [5] | MIC50 [6] | MIC50 (Fusarium reticulatum) | MIC50 [7]
0.03 µg/mL: MIC50 (Kluyveromyces marxianus) | MIC90 (Candida parapsilosis) | MIC50 (Candida metapsilosis) | MIC50 (Pichia norvegensis) | MIC50 (Wickerhamomyces anomalus) | MIC50 ([Candida] intermedia) | MIC50 [4] | MIC50 (Paecilomyces variotii) | MIC50 (Candida orthopsilosis) | MIC50 (Torulaspora delbrueckii)
0.25 µg/mL: MIC90 (Aspergillus fumigatus) | MIC50 (Trichosporon asahii) | MIC50 (Trichosporon jirovecii) | MIC50 (Trichosporon dermatis) | MIC50 (Paecilomyces lilacinus) | MIC90 (Paecilomyces variotii) | MIC50 (Rhodotorula glutinis) | MIC50 (Trichosporon domesticum) | MIC50 (Saccharomyces cerevisiae)
1 µg/mL: MIC50 (Alternaria alternata) | MIC50 (Scedosporium apiospermum)
0.5 µg/mL: MIC50 (Lewia infectoria) | MIC90 (Paecilomyces lilacinus) | MIC90 (Saccharomyces cerevisiae)
0.02 µg/mL: MIC50 (Candida parapsilosis) | MIC50 (Candida albicans) | MIC90 (Candida albicans)
8 µg/mL: MIC90 (Scedosporium apiospermum)
> 8 µg/mL: MIC90 (Fennellia nivea) | MIC90 (Aspergillus ustus) | MIC90 (Trichosporon asahii) | MIC90 (Exophiala dermatitidis) | MIC90 (Lewia infectoria) | MIC90 (Cladosporium) | MIC90 (Fusarium oxysporum) | MIC90 (Scytalidium hyalinum) | MIC90 (Alternaria alternata) | MIC90 (Lecythophora hoffmannii) | MIC90 [1] | MIC90 (Aspergillus sclerotiorum) | MIC90 (Candida metapsilosis) | MIC90 (Beauveria bassiana) | MIC90 (Pichia norvegensis) | MIC90 (Trichosporon jirovecii) | MIC90 (Rhizomucor) | MIC90 [2] | MIC90 (Rhodotorula mucilaginosa) | MIC90 (Trichosporon dermatis) | MIC90 (Wickerhamomyces anomalus) | MIC90 (Neurospora sitophila) | MIC90 ([Candida] intermedia) | MIC90 [3] | MIC90 [4] | MIC90 (Rhodotorula glutinis) | MIC90 [5] | MIC50 (Fusarium proliferatum) | MIC90 (Fusarium proliferatum) | MIC90 (Candida orthopsilosis) | MIC90 (Trichosporon domesticum) | MIC90 [6] | MIC90 (Torulaspora delbrueckii) | MIC90 (Fusarium reticulatum) | MIC50 (Lomentospora prolificans) | MIC90 (Lomentospora prolificans) | MIC90 (Fusarium verticillioides) | MIC90 [7]
0.12 µg/mL: MIC50 (Fennellia nivea) | MIC50 (Aspergillus ustus) | MIC50 (Aspergillus sclerotiorum) | MIC50 [2] | MIC90 (Aspergillus terreus)
